High-throughput results: PubChem, several laboratories
SENP1 FRET inh: inhibitors of human SENP1 SUMO protease catalytic domain; inhibition, % at 10 µM; AID 624204; Q9P0U3; 360,000 tested, 0.21% active; recombinant SENP1 catalytic domain, CyPet-SUMO1-YPet FRET cleavage;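 active = inhibition at least 30% at 10 µM, raw YFP signal under a set limit, fluorescence ratio 0.5 to 1.5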;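 note: 0% = enzyme with DMSO and 100% = no enzyme wells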
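Test system: hSENP1 catalytic domain, recombinant; Amount: 20 pM final SENP1 enzyme; Medium: Tris pH 8 buffer plus EDTA, NaCl, BME, BSA, NP40, catalase; Schedule: 50 min enzyme reaction, room temperature, light-protected; Technique: FRET fluorescence in CFP and YFP emission channels; Controls: no-enzyme wells low, DMSO-plus-enzyme wells high control.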
Arr AP2 block: inhibitors of human beta-arrestin and AP2 interaction; FITC-arrestin peptide / GST-AP2 beads, flow cytometry; AP2 beta2 appendage carries R879A mutation; inhibition, % at 10 µM; 340,000 tested, 0.31% active;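 active = inhibition above a set limit, near 3 SD of compounds lacking own fluorescence, cut at about 54% in these data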;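 note: plate controls were DMSO wells for no effect and 5 µM unlabelled arrestin peptide for full effect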
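System: GST-tagged AP2 beta2-adaptin appendage (R879A) on 4 µm glutathione beads / Reagent: FITC-arrestin peptide, 50 nM / Detection: HyperCyt-sampled flow cytometry, FL1 channel, ex 488/em 535 nm / Timing: 12 min plus 1 h, RT / Buffer or medium: PBS plus Tween 20 (0.05%) and BSA (0.1%)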
hiPSC survival: enhancers of human iPSC single-cell survival; hiPSC single-cell survival, ATPlite luminescence; 100% = ROCK inhibitor wells, 0% = DMSO; survival enhancement, % at 20 µM; 360,000 tested, 0.044% active; AID 602274; in the data active = survival enhancement above about 18%;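 note: cells exposed to compounds for 16 hours before the ATP read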
NR3A LBD binder: NR3A (human) ligand-binding domain modulation | 340,000 tested, 2.5% active | Tm shift relative to glycine control, % at 25 µM | NR3A LBD differential scanning fluorimetry, Tm shift; 0% = protein alone, 100% = glycine-bound protein;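 active = melting temperature shift of at least 10% of the positive control shift, at one fixed dose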
Cardio protect: modulators protecting cardiomyocytes from myocardial damage. AID 588492. H9c2 cardiomyocytes, H2O2 injury protection, ATPLite, 2 h. protection from H2O2 cell death, % at 20 µM. 360,000 tested, 0.63% active;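 active = compounds giving at least 50% protection of heart cells from peroxide-induced death in the single-dose screen, raw or plate-pattern-corrected value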;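 note: 0% = DMSO wells with peroxide and 100% = DMSO wells without peroxide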
FAS TE block: FAS thioesterase (human) inhibition. P49327. recombinant FAS-TE, OMFH fluorogenic substrate, fluorescence endpoint. inhibition, % at 15 µM. 360,000 tested, 0.67% active. AID 602261;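 active = compounds whose normalised, plate-corrected inhibition of enzyme fluorescence in the single-dose primary screen is 50% or more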;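 note: 0% = DMSO with enzyme and 100% = substrate without enzyme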
FAS-TE inh conf: FAS thioesterase (human) inhibition, confirmation. shares compounds with FAS TE block. recombinant FAS-TE, OMFH fluorogenic substrate, fluorescence. inhibition, % at 15 µM. 2,300 tested, 45% active;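 active = compounds inhibiting the enzyme by at least 50% at 15 µM in any one of the replicates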;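 note: 0% = enzyme with DMSO only and 100% = wells lacking enzyme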
Starred values were filed as active, the others as inactive. Rows were chosen to be rich in hits. Some 4% of all compounds tested hit in one or more screens of this group.

For Cc1cc(SCC(=O)Nc2ccc(O)cc2)n2nc(C)c(-c3ccccc3)c2n1 the results were SENP1 FRET inh 2, Arr AP2 block 9, hiPSC survival 0, NR3A LBD binder 7, Cardio protect 18 and FAS TE block 5.
`COc1ccc(S(=O)(=O)N2CCCC2CNC(=O)C(=O)Nc2cccc(F)c2)cc1` (centres undefined) gave SENP1 FRET inh 2, Arr AP2 block 2, hiPSC survival 0, NR3A LBD binder -3, Cardio protect -6 and FAS TE block 9.
For CC1NC(=O)c2cccnc2-n2c1nc1cc(F)ccc1c2=O (centres undefined) the results were SENP1 FRET inh 1, hiPSC survival -2, Cardio protect 8 and FAS TE block -8.
N#Cc1ccc(C(=O)Nc2cc(S(=O)(=O)N3CCOCC3)ccc2N2CCCC2)cc1 was read as SENP1 FRET inh 0, Arr AP2 block 5, hiPSC survival 1, NR3A LBD binder -4, Cardio protect 6 and FAS TE block 6.
`O=c1oc2ccccc2cc1-c1nc2c(s1)CCc1ccccc1-2` gave SENP1 FRET inh -23, Arr AP2 block -27, hiPSC survival 0, NR3A LBD binder -3, Cardio protect -3 and FAS TE block 20.
O=[N+]([O-])c1c(Nc2ccccc2O)cc(Cl)c2nonc12 was read as SENP1 FRET inh 4, Arr AP2 block 29, hiPSC survival 7, NR3A LBD binder -6, Cardio protect -26, FAS TE block 65* and FAS-TE inh conf 53*.
Screening Cc1ccc(S(=O)(=O)N(Cc2ccccc2)Cc2ccco2)cc1 returned SENP1 FRET inh -14, Arr AP2 block 2, hiPSC survival -1, NR3A LBD binder -1, Cardio protect -28 and FAS TE block 24.
For CCNC(=O)C[C@@H]1CC[C@H]2[C@@H](COC[C@H](O)CN2C(=O)C2CC2)O1 the results were SENP1 FRET inh 2.
`c1ccc2c(c1)Sc1cnccc1N2CC1CO1` (centres undefined) gave SENP1 FRET inh 10, hiPSC survival -2, Cardio protect 3 and FAS TE block -6.
COc1ccc(/C=C(\NC(=O)c2ccc(C)cc2)C(=O)NCCCn2ccnc2)cc1 was read as SENP1 FRET inh 1, Arr AP2 block -3, hiPSC survival 0, NR3A LBD binder -1, Cardio protect 1 and FAS TE block -3.
For CCOc1ccc(C(=O)COC(=O)c2cc([N+](=O)[O-])ccc2N2CCOCC2)cc1 the results were SENP1 FRET inh -1, Arr AP2 block 3, hiPSC survival -1, NR3A LBD binder 2, Cardio protect -2, FAS TE block 69* and FAS-TE inh conf 63*.
Screening Cc1sc2nc(CSCC(=O)Nc3c(F)cccc3F)[nH]c(=O)c2c1C returned SENP1 FRET inh 17, Arr AP2 block 6, hiPSC survival 2, NR3A LBD binder 0, Cardio protect 27 and FAS TE block -10.
O=C(CN(c1ccc(Cl)cc1)S(=O)(=O)c1ccccc1)N/N=C/c1ccco1 was read as SENP1 FRET inh 1, Arr AP2 block 6, hiPSC survival 8, NR3A LBD binder -2, Cardio protect -2, FAS TE block 58* and FAS-TE inh conf 41*.
For CC1(C(=O)Nc2ccc3ccccc3c2)CCC(=O)N1CCCn1ccnc1 (centres undefined) the results were SENP1 FRET inh 2, hiPSC survival 2, Cardio protect 2 and FAS TE block -8.
Cc1ccc(S(=O)(=O)Nc2nc(C)c(C(=O)Nc3ccccc3)s2)cc1 was read as SENP1 FRET inh -1, Arr AP2 block 11, hiPSC survival 2, NR3A LBD binder -10, Cardio protect 1 and FAS TE block -7.
For COc1ccc(NC(=O)c2cc(C3CCCCN3C(=O)CCc3ccccc3)on2)c(C)c1 (centres undefined) the results were SENP1 FRET inh -1, hiPSC survival -2, Cardio protect 0 and FAS TE block 11.
For Cc1occc1C(=O)N/N=C/C1=C(N2CCOCC2)C(=C\c2ccc(Cl)cc2)/CC1 the results were SENP1 FRET inh 3, Arr AP2 block 5, hiPSC survival -3, NR3A LBD binder 0, Cardio protect -8 and FAS TE block 1.
For CC1CCN(S(=O)(=O)c2ccc(NC(=O)N3c4ccccc4Sc4ccccc43)cc2)CC1 the results were SENP1 FRET inh 0, Arr AP2 block 7, hiPSC survival -2, NR3A LBD binder 2, Cardio protect -8, FAS TE block 62* and FAS-TE inh conf 15.
Screening COc1ccc(-c2cc(C(=O)Nc3sc4c(c3C#N)CCCC4)c3ccccc3n2)cc1OC returned SENP1 FRET inh 0, Arr AP2 block 28, hiPSC survival -3, NR3A LBD binder 2, Cardio protect 6, FAS TE block 52* and FAS-TE inh conf -1.
`CN(C(=O)c1ccc(NC(=O)Cc2ccc(NC(=O)C3CCCN(S(=O)(=O)c4cccc([N+](=O)[O-])c4)C3)cc2)cc1)C1CCCC1` (centres undefined) gave SENP1 FRET inh 3, Arr AP2 block 8, hiPSC survival -3, NR3A LBD binder 6, Cardio protect -6, FAS TE block 66* and FAS-TE inh conf -3.
CC1CN(C(=O)COC(=O)c2cncc(Br)c2)CC(C)O1 (centres undefined) was read as SENP1 FRET inh 3, hiPSC survival 2, Cardio protect -2 and FAS TE block -3.
Screening Cc1ccc(-c2c(C(=O)N/N=C/c3cccs3)nnn2-c2nonc2N)cc1 returned SENP1 FRET inh -1, Arr AP2 block 28, hiPSC survival 0, NR3A LBD binder 3, Cardio protect 10 and FAS TE block 6.
Screening O=C(NCc1ccccc1)C1c2ccccc2OCC(=O)N1CCc1c[nH]c2ccccc12 (centres undefined) returned SENP1 FRET inh 1, hiPSC survival 0 and FAS TE block -2.
`Cc1ccc(-c2nnc(NCc3nc4ccccc4[nH]3)c3ccccc23)cc1S(=O)(=O)N1CCCCC1` gave SENP1 FRET inh -10, Arr AP2 block 2, hiPSC survival 1, NR3A LBD binder 2, Cardio protect 13, FAS TE block 69* and FAS-TE inh conf 21.
CC(C)(C)c1ccc(CSc2nnc(-c3ccccn3)n2Cc2ccco2)cc1 was read as SENP1 FRET inh -2, Arr AP2 block -9, hiPSC survival 0, NR3A LBD binder 20*, Cardio protect -16, FAS TE block 53* and FAS-TE inh conf 13.
